# Measurements from different studies.
# Lines come from different studies, so protocols differ.
# Target: Mitogen-activated protein kinase 10 (MAPK10, Homo sapiens, UniProt P53779)
Compound,observed,method,tested at,remaining binding
C[C@@H]1CCN(c2nccc(-c3cnn4ncccc34)n2)C1,binding,,1 µM,34%
O=C(c1ccc(Nc2ncc(Cl)c(-c3cc4ccccc4s3)n2)cc1)N1CCC(N2CCCC2)CC1,binding,competition with immobilised ligand,1 µM,5.8%
F[C@@H]1CCN(c2nccc(-c3cnn4ncccc34)n2)C1,binding,,1 µM,87%
Nc1ncc2c(n1)-c1c([nH]c3ccc(C#CC4CC4)cc13)CCCC2,binding,competition with immobilised ligand,1 µM,76%
Cc1cnn2ncc(-c3ccnc(N(C)C)n3)c2c1,binding,,1 µM,71%
O=C(N[C@H]1CCCCC/C=C\C2C[C@@]2(C(=O)O)NC(=O)[C@@H]2C[C@@H](Oc3ccncc3)CN2C1=O)OC1CCCC1 (stereo partly drawn),binding,competition with immobilised ligand,1 µM,81%
C[C@@H]1CN(c2ccc3ncc(-c4ccc5[nH]nc(C6CC6)c5c4)n3n2)C[C@H](C)O1,binding,competition with immobilised ligand,0.5 µM,52%
CCN1CCN(Cc2ccc(C(=O)Nc3ccc(C)c(Oc4ccc5c(c4)CC(=O)N5)c3)cc2C(F)(F)F)CC1,binding,competition with immobilised ligand,1 µM,81%
Cc1ccc(-c2cnc([C@@]3(O)CC[C@H](C(=O)O)C(C)(C)C3)s2)cc1Nc1cccc(C(F)(F)F)n1,binding,competition with immobilised ligand,1 µM,37.5%
O=C(Nc1c[nH]nc1C(=O)NC1CCNCC1)c1cc(F)cc(F)c1,binding,competition with immobilised ligand,1 µM,100%
Cc1cnc(Nc2ccc(C(=O)N3CCC(N4CCCC4)CC3)cc2)nc1-c1cc2ccccc2s1,binding,competition with immobilised ligand,1 µM,8.6%
N[C@@H]1CCN(c2nccc(-c3cnn4ncccc34)n2)C1,binding,,1 µM,52%
CO[C@H]1CC[C@H](CNc2ccc(S(=O)(=O)NC(=O)c3ccc(N4CCN(CC5=C(c6ccc(Cl)cc6)CC(C)(C)CC5)CC4)cc3Oc3cnc4[nH]ccc4c3)cc2[N+](=O)[O-])CC1,cell-free assay,competition with immobilised ligand,1 µM,77%
O=C(NCCCN1CCOCC1)c1ccc(Nc2ncc(Cl)c(-c3ccc(Cl)s3)n2)cc1,binding,competition with immobilised ligand,1 µM,4.7%
N#Cc1ccccc1CSc1nnc2c(n1)[nH]c1ccccc12,binding,competition with immobilised ligand,10 µM,100%
c1cncc(-c2cccc(Nc3nccc(NC4CCCCC4)n3)c2)c1,binding,competition with immobilised ligand,10 µM,51%
CCC(=O)N[C@H]1CC[C@@H](C(=O)N(C)c2ccc(-c3nc4ccccc4o3)cc2)C1,cell-free assay,competition with immobilised ligand,1 µM,85%
CN(C)c1nccc(-c2cnn3ncccc23)n1,binding,,1 µM,49%
O=C(N1CCS(=O)(=O)CC1)N1C[C@H](c2ccc(OC(F)(F)F)cc2)C[C@H](c2nc(C3CC3)no2)C1,cell-free assay,competition with immobilised ligand,1 µM,79%
COc1cnc(Nc2cccc(S(N)(=O)=O)c2)nc1N1CCN(c2ccccc2)CC1,binding,competition with immobilised ligand,1 µM,83%
CS(=O)(=O)NCC[C@H](NC(=O)c1cncc2c1cnn2-c1ccc(F)cc1)c1ccnc(S(C)(=O)=O)c1,cell-free assay,competition with immobilised ligand,1 µM,100%
CN(C)c1ncc(F)c(-c2cnn3ncccc23)n1,binding,,1 µM,73%
CCC(=N\O)/C(C)=C/c1ccc(F)cc1,cell-free assay,competition with immobilised ligand,1 µM,100%
CC(C)(C)c1ccc(-c2nc(CBr)nn2-c2cccc(O)c2)cc1,cell-free assay,competition with immobilised ligand,10 µM,65%
